Laboratory results taken from the RNAGym collection of RNA variant scans (doi:10.1126/science.aae0568).
Variants at the floor of the assay were thinned out.

B1: tRNA (parent)
chain: GUUCCGUUGGCGUAAUGGUAACGCGUCUCCCUCCUAAGGAGAAGACUGCGGGUUCGAGUCCCGUACGGAACG

Variants of: B1
Experiment: yeast fitness relative to wild type (ratio to wild type); higher = fitter; tRNA-Arg(CCU), competitive growth, 37 C, YPD
How it was run: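 The tRNA-Arg(CCU) gene variants were made by chemical synthesis with a 3% per-site mutation rate at 69 sites and inserted at the native genomic locus of Saccharomyces cerevisiae. After pooling, the strains were competed in YPD at 37°C for 24 hours in six parallel replicates. Gene amplicons from the start population and each end population were read by 100-nucleotide paired-end sequencing, and Darwinian fitness relative to wild type was taken from genotype frequency changes. Genotypes needed ≥ 100 starting reads, and estimates < 0.5 were set to 0.5.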

Variant	yeast fitness
G23C C46U A70U	0.622
C24A C33G C34U G58C C62U	≤ 0.5
G23A U26C C29U C33G	≤ 0.5
C22U U32A C46G G52C C62U	≤ 0.5
G23C C61U A70U	0.6
G23C C31A C62A	0.527
C22U U32C C61G A69C	≤ 0.5
C24A C55A C62U A65C	0.529
G23A C29U C31U A42G	≤ 0.5
C22U U32C G48C A57G G68C	≤ 0.5
G23C C24G C33G A40U A70G	≤ 0.5
G23A C66G	0.659
G23A C66U	0.824
G23A C66A	0.535
C24A A36C	0.531
C22U G44C	0.812
C22U U28C C49A	≤ 0.5
G23C A42G	0.575
G23A C62U	0.781
G23A C62G	0.782
G23A C31U A70U	0.528
C22U U28A A37U G51C C66U	0.606
G23C C27U G56A G63C	0.573
G23C G67A	0.56

Variant	yeast fitness
G23A G52C	0.564
G23C G58A	0.6
G23C G58U	0.565
C24A C33A C46U C60G	≤ 0.5
G23C G56A A70U	≤ 0.5
C22U U35C C55A A65G C66U	≤ 0.5
G23C C24G U32G A42C G44A G51C C60U	≤ 0.5
G23A U53C C66A	≤ 0.5
C24A C30U A45G U54C A57U C62U	0.548
G23C C49G	0.563
C22U U54C C66G	≤ 0.5
G23A A36U G39C A70C	≤ 0.5
G23A A42G A45U G63C U64C A65G	≤ 0.5
G23C C24U A57C G63A C66G	≤ 0.5
G23U G52A C55A U64A	≤ 0.5
C22U G67C	0.822
C24A A45G C61G C62U	0.543
C22U U28A C29U G38A	≤ 0.5
G23A G63A	0.7
C22U U32C A45U C46U A57U	≤ 0.5
C22U G39C G48C	0.516
C24A C31U A45U A69U	≤ 0.5
C24A A43U U59A C61U	≤ 0.5
C24A C31U	0.754

Variant	yeast fitness
C24A C31A	0.603
C24A C31G	0.625
C22U U28C C29G C33A C62U G63A U64A	≤ 0.5
G23C G38C A40U G58C	≤ 0.5
G23A A36G A57C C60A	≤ 0.5
C24A C33A C49U U54G A70C	≤ 0.5
G23C C24A C30G A40U U47A G51C	0.506
C22U G44A C46G G51A C66G	≤ 0.5
G23C A37G A42U G48C C49U	≤ 0.5
G23A A36U G39C C66U	≤ 0.5
G23C U28G G41A A42U U59A	≤ 0.5
C24A C49U	0.614
G23C G39C A70U	≤ 0.5
C22U U28A C33G G58A C66U	≤ 0.5
C22U G39A C49G	≤ 0.5
G23A C29A G48A C55A	≤ 0.5
C24A A36C G41A U53C	≤ 0.5
G23C C30G	0.511
G23A A43C G44A A65G	0.637
C24A C27G U53C C55U	≤ 0.5
C24A C29U G67U	0.591
G23A G25C G51A	0.661
C24A A43U A45C	≤ 0.5
G23C C30G A37U A45C C46G	≤ 0.5

Variant	yeast fitness
G23C U53A	0.55
G23A G51A C66U	≤ 0.5
C24A A36U C55A	≤ 0.5
G23A C33G A70U	≤ 0.5
C24A A43U G51C G52C	≤ 0.5
C22U U32C G52A C61U	≤ 0.5
C24A C29A A40U A43G C49G	≤ 0.5
G23A U26G A40C C46G C60G	≤ 0.5
G23A C29U C30A A42U U53A	≤ 0.5
C24A A42G C61U C62G	0.541
G23A U59C	0.799
G23A C24U C61U	0.64
G23A G38A G67C	≤ 0.5
G23A C24U A37C G41C U54C U64C	≤ 0.5
C24A C60G	0.51
C24A A42G U47C U59C	≤ 0.5
C22U U26A U47C C62A	≤ 0.5
G23A G48C C55G	≤ 0.5
C24A C61A G67A	≤ 0.5
G23A A57C C62G	0.625
G23C A37G C55G G67A	≤ 0.5
G23A C61A A70U	≤ 0.5
G23A C27G C34A A45C U64G	≤ 0.5
G23C C46U G67A	0.564

Variant	yeast fitness
G23U U54G	≤ 0.5
C24A C30U A45G	≤ 0.5
G23C C29G G63C C66G	≤ 0.5
C22U G58C A69G	0.602
G23C A37C	0.656
G23C A37G	≤ 0.5
C24A C33G	0.705
C24A C33A	0.587
C24A C33U	0.601
G23C A36U U53C	0.553
G23C C29A C66U	≤ 0.5
C24A A43G A70C	≤ 0.5
C24A C31U C46U	0.785
G23C C24G C34G C46U U54G	≤ 0.5
C24A A40U A43U C61G G68U	0.597
C24A A42G C49U U59G C62A A69G	≤ 0.5
C22U U28C C34U A40C U64A	0.762
C22U G58C A65C	≤ 0.5
C22U U54C	0.724
C24A A37U	0.579
C24A A37G	0.513
G23A G58C A70C	0.582
C24A C55A A65G	≤ 0.5
G23C G25A G48C	0.594

Variant	yeast fitness
G23C U28A	0.559
G23C A42U A43G A65U	≤ 0.5
G23A C24G A37C	0.506
G23U A36C C46U G50C G67C	≤ 0.5
C22U U54C G67A	≤ 0.5
C24A A45G G50A	≤ 0.5
G23A C29G G52C	≤ 0.5
G23C C31G G50A	≤ 0.5
C22U U35A	0.553
G23A A36G C55G A69U	0.567
G23C C30G G63A	≤ 0.5
G23A C29G U32C A45U C60G C61U A69G	≤ 0.5
C24A C34A A37G A57G A65G	0.544
G23C C33A G50C G58C A70G	0.548
C24A C29U C61G	≤ 0.5
C24A A65U	0.549
C24A A65G	0.654
G23C G25A C61U	0.536
G23C G38A C61U	0.578
G23A A43U C49U C62U	≤ 0.5
G23C C27U C29U G51A	0.645
G23C A42G G56A	≤ 0.5
G23A U53G	≤ 0.5
C24A A36G C61U	≤ 0.5

Variant	yeast fitness
G23A C46A	0.882
G23A C27U C34U A45C A70U	0.57
G23C G68A A69U	≤ 0.5
G23C U28A A65G	≤ 0.5
C22U G44C G48A G51A	0.57
G23A U35C	0.572
G23A C29A C61U	≤ 0.5
G23A A42G	0.747
G23A A70U	0.854
G23A A70G	0.689
C24A C31G C60U	≤ 0.5
C22U G56C	0.608
G23C C31U	0.579
C22U G52C U54C	≤ 0.5
G23A G41C C49G	0.854
G23C G41C C66U	≤ 0.5
G23C U26C	0.624
C24A C33A C49U U54G	0.58
C22U G51C	0.512
G23C U26C C46G C55U	≤ 0.5
C22U U53C G68C	≤ 0.5
G23C C24U A37C U53C	≤ 0.5
G23C C24A U32C A65U G68A	≤ 0.5
